{"data": "Assay results collected from several papers", "target": "Receptor tyrosine-protein kinase erbB-4 (ERBB4, Homo sapiens, UniProt Q15303)", "note": "Compare with care: the assays were run in different laboratories."}
{"Compound": "CN1CC(Oc2cnc(C#N)cc2-c2ccn3nc(NC(=O)C4CC4)cc3c2)C1", "effect on": "enzyme activity", "mode": "inhibitor", "concentration": "1 µM", "measurement": "inhibition", "value": "-2%"}
{"Compound": "CC(C)(C)c1nc2c(s1)c1nc(N)ncc1c1ccc(NS(=O)(=O)c3c(F)cccc3F)c(F)c12", "effect on": "enzyme activity", "mode": "inhibitor", "technique": "radiometric", "concentration": "1 µM", "measurement": "remaining activity", "value": "80%"}
{"Compound": "N#CCCc1ccc2c(c1)-c1[nH]c3ccc([N+](=O)[O-])cc3c1CC(=O)N2", "effect on": "cell-free assay", "concentration": "0.5 µM", "measurement": "remaining signal", "value": "91.8%"}
{"Compound": "COc1cc(Cl)c(C(=O)N[C@@H](CN[C@H]2CC[C@@H](N)CC2)Cc2ccc(C#N)cc2)cc1-c1ccc(CN[C@H](C)c2ccc(C)cc2)o1", "effect on": "enzyme activity", "mode": "inhibitor", "concentration": "1 µM", "measurement": "remaining activity", "value": "99%"}
{"Compound": "Cc1cc(-n2nc(Cc3cc(F)cc(C(F)(F)F)c3)nc2C)ccc1C(N)=O", "effect on": "cell-free assay", "technique": "competition with immobilised ligand", "concentration": "1 µM", "measurement": "remaining binding", "value": "67%"}
{"Compound": "CCN(CC)c1ccc(C2=NNC(=O)CC2C)cc1[N+](=O)[O-] (stereo not drawn)", "effect on": "enzyme activity", "mode": "inhibitor", "concentration": "10 µM", "measurement": "remaining activity", "value": "94%"}
{"Compound": "O=C(NCc1ncc(C(F)(F)F)cc1Cl)c1ccc2c(c1)C1(CCS(=O)(=O)CC1)[C@@H](C1CC1)N2S(=O)(=O)c1ccc(F)cc1", "effect on": "cell-free assay", "technique": "competition with immobilised ligand", "concentration": "1 µM", "measurement": "remaining binding", "value": "72%"}
{"Compound": "Nc1ncnc2occ(-c3ccc(NC(=O)Nc4cc(C(F)(F)F)ccc4F)cc3)c12", "effect on": "cell-free assay", "mode": "inhibitor", "concentration": "20 µM", "measurement": "remaining signal", "value": "57%"}
{"Compound": "Cc1ccc(NC(=O)c2ccc(CN3CCN(C)CC3)cc2)cc1Nc1nc(-c2cccnc2)cs1", "effect on": "cell-free assay", "concentration": "0.5 µM", "measurement": "remaining signal", "value": "93.5%"}
{"Compound": "CNC(=O)c1cc(Oc2ccc(NC(=O)Nc3ccc(Cl)c(C(F)(F)F)c3)cc2)ccn1", "effect on": "enzyme activity", "mode": "inhibitor", "concentration": "0.3 µM", "measurement": "inhibition", "value": "-7%"}
{"Compound": "CCCS(=O)(=O)Nc1ccc(F)c(C(=O)c2c[nH]c3ncc(-c4ccc(Cl)cc4)cc23)c1F", "effect on": "enzyme activity", "mode": "inhibitor", "concentration": "1 µM", "measurement": "inhibition", "value": "< 10%"}
{"Compound": "Cc1ccc(C(=O)NCc2ccsc2)cc1C#Cc1cn(C(C)C)c2ncnc(N)c12", "effect on": "enzyme activity", "mode": "inhibitor", "concentration": "1 µM", "measurement": "activity vs control", "value": "52%"}
{"Compound": "Cc1ccc(Nc2nccc(N(C)c3ccc4c(C)n(C)nc4c3)n2)cc1S(N)(=O)=O", "effect on": "enzyme activity", "mode": "inhibitor", "concentration": "10 µM", "measurement": "inhibition", "value": "36%"}
{"Compound": "Cc1ccc(C(=O)Nc2ccc(CN3CCN(C)CC3)c(C(F)(F)F)c2)cc1C#Cc1cnc2cccnn12", "effect on": "enzyme activity", "mode": "inhibitor", "concentration": "23.5 nM", "measurement": "remaining activity", "value": "57%"}
{"Compound": "COc1cc2c(N3CCN(C(=O)Nc4ccc(OC(C)C)cc4)CC3)ncnc2cc1OCCCN1CCCCC1", "effect on": "cell-free assay", "concentration": "0.5 µM", "measurement": "remaining signal", "value": "97.3%"}
{"Compound": "CC(C)CC(=O)N1CCc2nc(-c3ccc(Br)cc3)nc(N(C)Cc3ccccc3)c2C1", "effect on": "cell-free assay", "technique": "competition with immobilised ligand", "concentration": "0.1 µM", "measurement": "remaining binding", "value": "94%"}
{"Compound": "FC(F)c1nc2ccccc2n1-c1nc(N2CCOCC2)nc(N2CCOCC2)n1", "effect on": "enzyme activity", "mode": "inhibitor", "concentration": "10 µM", "measurement": "remaining activity", "value": "103%"}
{"Compound": "Cc1nc(N2CC[C@@H](O)C2)ncc1-c1cc(C(F)(F)F)cc2[nH]ncc12", "effect on": "binding", "technique": "competition with immobilised ligand", "concentration": "1 µM", "measurement": "remaining binding", "value": "87%"}
{"Compound": "Oc1cccc(-c2nc(N3CCOCC3)c3oc4ncccc4c3n2)c1", "effect on": "enzyme activity", "mode": "inhibitor", "concentration": "10 µM", "measurement": "remaining activity", "value": "114%"}
{"Compound": "O=C(O)[C@H]1[C@H](Cn2nnc3ccccc3c2=O)CC[C@@H]1C(=O)c1ccc(OCCC2CCOCC2)cc1", "effect on": "cell-free assay", "technique": "competition with immobilised ligand", "concentration": "1 µM", "measurement": "remaining binding", "value": "89%"}
{"Compound": "COc1cc2ncnc(Nc3ccc(F)c(Cl)c3)c2cc1OCCCN1CCOCC1", "effect on": "cell-free assay", "concentration": "0.5 µM", "measurement": "remaining signal", "value": "24.2%"}
{"Compound": "Cc1cc(C)c(-n2ccn3nc(-c4cccnc4)cc23)cc1NC(=O)c1cc(C#N)cc(S(F)(F)(F)(F)F)c1", "effect on": "cell-free assay", "technique": "competition with immobilised ligand", "concentration": "0.1 µM", "measurement": "remaining binding", "value": "96.3%"}
{"Compound": "COc1cc2ncnc(Nc3ccc(Oc4ccccc4)c(C)c3C)c2cc1OC", "effect on": "enzyme activity", "mode": "inhibitor", "concentration": "1 µM", "measurement": "inhibition", "value": "89%"}
{"Compound": "O=C(NC[C@@H]1[C@H]2CN(C(=O)OCc3cc(C(F)(F)F)cc(C(F)(F)F)c3)C[C@@H]12)c1ccc2[nH]nnc2c1", "effect on": "cell-free assay", "technique": "competition with immobilised ligand", "concentration": "1 µM", "measurement": "remaining binding", "value": "100%"}
{"Compound": "COc1cc(Nc2cnc(C#N)c(O[C@H](C)CN(C)C)n2)ncc1-c1cnn(C)c1", "effect on": "enzyme activity", "mode": "inhibitor", "technique": "radiometric", "concentration": "1 µM", "measurement": "remaining activity", "value": "101%"}
{"Compound": "CCCOc1ccc([C@@H]2[C@@H](C(=O)O)[C@H](c3ccc4c(c3)OCO4)CN2CC(=O)Nc2c(CC)cccc2CC)cc1", "effect on": "cell-free assay", "technique": "competition with immobilised ligand", "concentration": "1 µM", "measurement": "remaining binding", "value": "100%"}
{"Compound": "CC(C)(O)[C@H]1CC[C@H](Nc2ccc3ncc(-c4cccc(C(F)(F)F)c4)n3n2)CC1", "effect on": "enzyme activity", "mode": "inhibitor", "concentration": "1 µM", "measurement": "remaining activity", "value": "92.6%"}
